From ChEMBL document CHEMBL4371073, “Improvement of Aqueous Solubility of Lapatinib-Derived Analogues: Identification of a Quinolinimine Lead for Human African Trypanosomiasis Drug Development” (J Med Chem, 2019)

Test: Intrinsic clearance in human liver microsomes by LC-MS/MS analysis
Type: ADME, Microsome
Conditions: liver microsomes, read-out: CLH
Procedure, shortened: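 Human liver microsomes were incubated with compound and samples analyzed by LC/MS/MS. Clint is expressed as μL/min/mg.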

First: CN(CCNc1ncc(-c2ccc3c(Nc4cnccn4)ccnc3c2)cn1)C(=O)OC(C)(C)C
Second: CN1CCN(c2ncc(-c3ccc4c(Nc5cnccn5)ccnc4c3)cn2)CC1
The microsomal CLint of the first is higher: greater than 300 µL/min/mg for the first, 180 µL/min/mg for the second.

Same assay, conditions: microsomes

Going from `CN1CC2(CCN(c3ncc(-c4ccc5c(Nc6cnccn6)ccnc5c4)cn3)C2)C1` to `CN1CCC2(CCN(c3ncc(-c4ccc5c(Nc6cnccn6)ccnc5c4)cn3)C2)C1` (stereo not drawn), the Microsomal intrinsic clearance rises from 43 µL/min/mg to 77 µL/min/mg (1.8-fold).

`Cc1cnc(Nc2ccnc3cc(-c4cnc(N5CCCN(C)CC5)nc4)ccc23)cn1` and `Cc1cncc(Nc2ccnc3cc(-c4cnc(N5CCCN(C)CC5)nc4)ccc23)n1` are within 1.5-fold of each other in Microsomal intrinsic clearance: 100 µL/min/mg for the first, 72 µL/min/mg for the second.

Going from `COC(=O)[C@@H]1CCCN1c1ncc(-c2ccc3c(Nc4cnccn4)ccnc3c2)cn1` to `CN1C[C@H]2C[C@@H]1CN2c1ncc(-c2ccc3c(Nc4cnccn4)ccnc3c2)cn1`, the Microsomal intrinsic clearance falls from 220 µL/min/mg to 41 µL/min/mg (5.4-fold).

First: CCCN1CCCN(c2ncc(-c3ccc4c(Nc5cnccn5)ccnc4c3)cn2)CC1
Second: CCN1CCCN(c2ncc(-c3ccc4c(Nc5cnccn5)ccnc4c3)cn2)CC1
The Microsomal intrinsic clearance of the first is 1.5-fold higher: 300 µL/min/mg for the first, 200 µL/min/mg for the second.

`Cc1nccnc1Nc1ccnc2cc(-c3cnc(N4CCCN(C)CC4)nc3)ccc12` and `CN1CCCN(c2ncc(-c3ccc4c(Nc5cnccn5)ccnc4c3)cn2)CC1` are within 1.5-fold of each other in Microsomal intrinsic clearance: 79 µL/min/mg for the first, 77 µL/min/mg for the second.

`CN1CCN(c2ncc(-c3ccc4c(Nc5cnccn5)ccnc4c3)cn2)CC1.CS(=O)(=O)O` and `CN1CCN(c2ncc(-c3ccc4c(Nc5cnccn5)ccnc4c3)cn2)CC1.Cl` are within 1.5-fold of each other in Microsomal intrinsic clearance: 170 µL/min/mg for the first, 160 µL/min/mg for the second.

Going from `CN1CCN(c2ncc(-c3ccc4c(NC5CCOCC5)ccnc4c3)cn2)CC1` to `CN1CCN(c2ncc(-c3ccc4c(NCC5CCOCC5)ccnc4c3)cn2)CC1`, the Microsomal intrinsic clearance rises from 94 µL/min/mg to 170 µL/min/mg (1.8-fold).

Compared with `COc1ccc(NC(=O)c2ccc(-c3cnc(N4CCCN(C)CC4)nc3)cc2O)cc1Cl`, `CN1CCCN(c2ncc(-c3ccc4c(N(C)c5cnccn5)ccnc4c3)cn2)CC1` is 7.1-fold higher in Microsomal intrinsic clearance: 24 µL/min/mg for the first, 170 µL/min/mg for the second.

`CCCn1cc/c(=N\c2cnccn2)c2ccc(-c3cnc(N4CCCN(C)CC4)nc3)cc21` and `CCn1cc/c(=N\c2cnccn2)c2ccc(-c3cnc(N4CCCN(C)CC4)nc3)cc21` are within 1.5-fold of each other in Microsomal intrinsic clearance: 51 µL/min/mg for the first, 38 µL/min/mg for the second.

Going from `CN1CCN(c2ncc(-c3ccc4c(N[C@@H]5CCCC[C@H]5O)ccnc4c3)cn2)CC1` to `CN1CCN(c2ncc(-c3ccc4c(NC5CCCCC5)ccnc4c3)cn2)CC1`, the Microsomal intrinsic clearance rises from 160 µL/min/mg to 300 µL/min/mg (1.9-fold).

First: c1cnc(Nc2ccnc3cc(-c4cnc(N5CCNCC5)nc4)ccc23)cn1
Second: O=C(O)CN1CCN(c2ncc(-c3ccc4c(Nc5cnccn5)ccnc4c3)cn2)CC1
The Microsomal intrinsic clearance of the first is 1.8-fold lower: 30 µL/min/mg for the first, 53 µL/min/mg for the second.

`CN1CCN(c2ccc(-c3ccc4c(Nc5cnccn5)ccnc4c3)cc2)CC1` and `CN1CCN(c2ncc(Nc3ccc4c(Nc5cnccn5)ccnc4c3)cn2)CC1` are within 1.5-fold of each other in Microsomal intrinsic clearance: 61 µL/min/mg for the first, 46 µL/min/mg for the second.

First: CN(C)CCN(C)c1ncc(-c2ccc3c(Nc4cnccn4)ccnc3c2)cn1
Second: NCCNc1ncc(-c2ccc3c(Nc4cnccn4)ccnc3c2)cn1
The Microsomal intrinsic clearance of the first is 1.9-fold lower: 45 µL/min/mg for the first, 86 µL/min/mg for the second.

Going from `CN1CCN(c2ncc(-c3ccc4c(Nc5cnccn5)ccnc4c3)cn2)CC1.O=C(O)CC(O)(CC(=O)O)C(=O)O` to `CN1C[C@@H]2C[C@H]1CN2c1ncc(-c2ccc3c(Nc4cnccn4)ccnc3c2)cn1`, the Microsomal intrinsic clearance falls from 190 µL/min/mg to 37 µL/min/mg (5.1-fold).

With `CCN1CCN(c2ncc(-c3ccc4c(Nc5cnccn5)ccnc4c3)cn2)CC1` the Microsomal intrinsic clearance was greater than 300 µL/min/mg.
In the case of `c1cnc(Nc2ccnc3cc(-c4cnc(N5CCCCCC5)nc4)ccc23)cn1`, the Microsomal intrinsic clearance is reported as greater than 300 µL/min/mg.
Compound `CC(C)(C)OC(=O)NCCNc1ncc(-c2ccc3c(Nc4cnccn4)ccnc3c2)cn1` has a Microsomal intrinsic clearance greater than 300 µL/min/mg.
`O=C(O)[C@@H]1CCCN1c1ncc(-c2ccc3c(Nc4cnccn4)ccnc3c2)cn1` gave a Microsomal intrinsic clearance of less than 3 µL/min/mg.

Test: Chemical stability in 0.01 N HCl solution at 2 mg up to 16 hrs by LC-MS analysis
Type: physicochemical
Conditions: not given

In the case of `CN1CCCN(c2ncc(-c3ccc4/c(=N/c5cnccn5)ccn(C)c4c3)cn2)CC1`, the Stability is reported as “Stable”.

Test: Chemical stability in 0.01 N NaOH solution at 2 mg up to 16 hrs by LC-MS analysis
Type: physicochemical
Conditions: not given

For `CN1CCCN(c2ncc(-c3ccc4/c(=N/c5cnccn5)ccn(C)c4c3)cn2)CC1`, the Stability was “Stable”.

Test: Stability in presence of GSH at 2.3 mg up to 24 hrs by LC-MS analysis
Type: physicochemical
Conditions: not given

With `CN1CCCN(c2ncc(-c3ccc4/c(=N/c5cnccn5)ccn(C)c4c3)cn2)CC1` the Stability was “Stable”.

Test: Stability in presence of sodium cyanide at 2.3 mg up to 24 hrs by LC-MS analysis
Type: physicochemical
Conditions: not given

With `CN1CCCN(c2ncc(-c3ccc4/c(=N/c5cnccn5)ccn(C)c4c3)cn2)CC1` the Stability was “Stable”.
